The source of these data is ChEMBL document CHEMBL1157268, “ent-Labdane diterpenoids from Andrographis paniculata” (2006).

Assay [1] deals with Micrococcus luteus. As to the kind of experiment: Antimicrobial activity against Micrococcus luteus at 10 ug/ml by disk diffusion assay. The format is functional, organism-based. The method, boiled down: (§1)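 Qualitative screen on agar plates: each diterpenoid applied to disks at 10 µg/mL and tested in parallel against eight strains (B. subtilis, S. aureus, E. coli, M. luteus, S. lutea, C. albicans, C. sake, A. niger). Growth inhibition was scored as a clear inhibition zone around the disk, with zone diameter in mm as the read-out.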
In general terms: In agar diffusion tests the substance spreads into inoculated agar from a disc or well.

Assay [2] relates to Staphylococcus aureus. The experiment in a line: Antimicrobial activity against Staphylococcus aureus at 10 ug/ml by disk diffusion assay. The format is functional, organism-based. The method, boiled down:
as §1

The subject of assay [3] is Bacillus subtilis. The experiment in a line: Antimicrobial activity against Bacillus subtilis at 10 ug/ml by disk diffusion assay. Type of assay: functional. As to conditions: for zone of inhibition at 10 µg/mL: read-out: IZ. The gist of the method:
as §1

Assay [4] concerns Aspergillus niger. As to the kind of experiment: Antimicrobial activity against Aspergillus niger at 10 ug/ml by disk diffusion assay. The format is functional, organism-based. The method, boiled down: as §1
The test system of assay [5] is Escherichia coli. As to the kind of experiment: Antimicrobial activity against Escherichia coli at 10 ug/ml by disk diffusion assay. The format is functional, organism-based. The gist of the method:
as §1

For assay [6], the system named is [Candida] sake. The experiment in a line: Antimicrobial activity against Candida sake at 10 ug/ml by disk diffusion assay. The format is functional, organism-based. The gist of the method:
as §1

In assay [7] the test system is Candida albicans. The experiment in a line: Antimicrobial activity against Candida albicans at 10 ug/ml by disk diffusion assay. Type of assay: functional, organism-based. The method, boiled down: as §1

SMILES strings stand for the structures. Active and inactive are the calls of the source. The calls are words filed in the database; no cut-off is given here.

For the molecule `C=C1CC[C@@H]2[C@](C)(CO)CCC[C@@]2(C)[C@@H]1CCC1=CCOC1=O` [ANDROGRAPANIN], the result in assay [1], in assay [2], in assay [4], in assay [5], in assay [6] and in assay [7] was inactive. Besides, the zone of inhibition at 10 µg/mL in assay [3] came to 7 mm.

In the case of `C=C1CC[C@@H]2[C@](C)(CO[C@@H]3O[C@H](CO)[C@@H](O)[C@H](O)[C@H]3O)[C@H](O)CC[C@@]2(C)[C@@H]1C/C=C1/C(=O)OC[C@H]1O`, the outcome in assay [1], in assay [2], in assay [3], in assay [4], in assay [5] and in assay [6] was inactive. The result in assay [7] was inactive.

For the molecule `C=C1CC[C@@H]2[C@](C)(CO[C@@H]3O[C@H](CO)[C@@H](O)[C@H](O)[C@H]3O[C@@H]3OC[C@](O)(CO)[C@H]3O)CCC[C@@]2(C)[C@@H]1CCC1=CCOC1=O`, the result in assay [1], in assay [2], in assay [3], in assay [4], in assay [5] and in assay [6] was inactive. Moreover, the outcome in assay [7] was inactive.

Regarding `C=C1CC[C@H]2[C@@](C)(CC[C@@H](O)[C@@]2(C)CO)[C@@H]1C(=O)/C=C1\CCOC1=O`, the result in assay [1], in assay [2], in assay [3], in assay [4], in assay [5] and in assay [6] was inactive. Moreover, the outcome in assay [7] was inactive.

Take `C=C1CC[C@@H]2[C@](C)(CO)[C@H](O)CC[C@@]2(C)[C@@H]1C/C=C1\C(=O)OCC1O` (stereo not given in full) [ISOANDROGRAPHOLIDE]: the result in assay [1], in assay [2], in assay [4], in assay [5], in assay [6] and in assay [7] was inactive. Further, the zone of inhibition at 10 µg/mL in assay [3] was found to be 7 mm.

With `C=C1CC[C@H]2[C@@](C)(CCC[C@@]2(C)C(=O)O[C@@H]2O[C@H](CO)[C@@H](O)[C@H](O)[C@H]2O)[C@@H]1CC/C(=C/CO)CO`, the outcome in assay [1], in assay [2], in assay [3], in assay [4], in assay [5] and in assay [6] was inactive. Besides, in assay [7], the outcome was inactive.

As for `C[C@]1(CO)[C@H]2CC[C@]3(CO3)[C@@H](CCC3=CCOC3=O)[C@]2(C)CC[C@H]1O`, the outcome in assay [1], in assay [2], in assay [3], in assay [4], in assay [5] and in assay [6] was inactive. Also, the result in assay [7] was inactive.

Take `C=C1CC[C@@H]2[C@](C)(CO)[C@H](O[C@@H]3O[C@H](CO)[C@@H](O)[C@H](O)[C@H]3O)CC[C@@]2(C)[C@@H]1C/C=C1/C(=O)OC[C@H]1O`: the result in assay [1], in assay [2], in assay [3], in assay [4], in assay [5] and in assay [6] was inactive. For the same molecule, in assay [7], the outcome was inactive.

On to `C[C@]1(CO)[C@H]2CC[C@H](CO)[C@@H](CCC3=CCOC3=O)[C@]2(C)CC[C@H]1O`, for which the result in assay [1], in assay [2], in assay [3], in assay [4], in assay [5] and in assay [6] was inactive. The outcome in assay [7] was inactive.

For `C=C1CC[C@@H]2[C@](C)(CO[C@@H]3O[C@H](CO)[C@@H](O)[C@H](O)[C@H]3O)[C@H](O)CC[C@@]2(C)[C@@H]1/C=C/C1=CCOC1=O`, the result in assay [1], in assay [2], in assay [3], in assay [4], in assay [5] and in assay [6] was inactive. In addition, in assay [7], the outcome was inactive.

On to `C=C1CC[C@@H]2[C@](C)(CO)[C@H](O)CC[C@@]2(C)[C@@H]1CCC1=CCOC1=O`, for which the outcome in assay [1], in assay [2], in assay [3], in assay [4], in assay [5] and in assay [6] was inactive. Moreover, the result in assay [7] was inactive.

Take `C=C1CC[C@@H]2[C@](C)(CO)[C@H](O)CC[C@@]2(C)[C@@H]1C(O)/C=C1\CCOC1=O` (stereo not given in full): the result in assay [1], in assay [2], in assay [3], in assay [4], in assay [5] and in assay [6] was inactive. The outcome in assay [7] was inactive.

For the molecule `C=C1CC[C@@H]2[C@](C)(CO)[C@H](O)CC[C@@]2(C)[C@@H]1C/C=C1/C(=O)OC[C@H]1O`, the outcome in assay [1], in assay [2], in assay [3], in assay [4], in assay [5] and in assay [6] was inactive. Further, the result in assay [7] was inactive.

Regarding `C=C1CC[C@@H]2[C@](C)(CO)[C@H](O)CC[C@@]2(C)[C@@H]1C[C@@H](O)C1C(=O)OC[C@H]1O` (stereo not given in full), the result in assay [1], in assay [2], in assay [3], in assay [4], in assay [5] and in assay [6] was inactive. Besides, the outcome in assay [7] was inactive.

Regarding `C=C1CC[C@@H]2[C@](C)(CO[C@@H]3O[C@H](CO)[C@@H](O)[C@H](O)[C@H]3O)CCC[C@@]2(C)[C@@H]1CCC1=CCOC1=O`, the result in assay [1], in assay [2], in assay [3], in assay [4], in assay [5] and in assay [6] was inactive. Moreover, the result in assay [7] was inactive.

Take `C=C1CCC2C(C)(CO)C(O)CCC2(C)C1/C=C/C1=CC(C2(CCC3=CCOC3=O)C(=C)CCC3C(C)(CO)C(O)CCC32C)OC1=O` (stereo not given): the result in assay [1], in assay [2], in assay [3], in assay [4], in assay [5] and in assay [6] was inactive. In assay [7], the outcome was inactive.

As for `C=C1CC[C@@H]2[C@](C)(CO)[C@H](O)CC[C@@]2(C)[C@@H]1/C=C/C1=CCOC1=O`, the outcome in assay [1], in assay [2], in assay [4], in assay [5], in assay [6] and in assay [7] was inactive. In addition, in assay [3], the zone of inhibition at 10 µg/mL was 7 mm.

For the molecule `C=C1CC[C@@H]2[C@](C)(CO)[C@H](O)CC[C@@]2(C)[C@@H]1C[C@@H](O)C1=CCOC1=O`, the result in assay [1], in assay [2], in assay [4], in assay [5], in assay [6] and in assay [7] was inactive. Besides, the zone of inhibition at 10 µg/mL in assay [3] was 7 mm.

Turning to `C=C1CC[C@@H]2[C@](C)(CO[C@@H]3O[C@H](CO)[C@@H](O)[C@H](O)[C@H]3O)[C@H](O)CC[C@@]2(C)[C@@H]1CCC1=CCOC1=O`, the outcome in assay [1], in assay [2], in assay [3], in assay [4], in assay [5] and in assay [6] was inactive. Further, the result in assay [7] was inactive.

Turning to `C=C1CC[C@@H]2C(C)(C)[C@H](O[C@@H]3O[C@H](CO)[C@@H](O)[C@H](O)[C@H]3O)CC[C@@]2(C)[C@@H]1CCC1=CCOC1=O`, the result in assay [1], in assay [2], in assay [3], in assay [4], in assay [5] and in assay [6] was inactive. Moreover, the outcome in assay [7] was inactive.
